Source: PubChem BioAssay AID504414 (Broad Institute, 2011)
The campaign covered roughly 330,000 compounds. About 55 (0.02%) were called active.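 The calls were made as follows: active = highest replicate inhibition of at least 40%; inactive = the rest.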 For the sample, actives were picked, then their nearest neighbours and some compounds at random.

The compounds below were run against Golgi-associated PDZ and coiled-coil motif-containing protein (Homo sapiens) (UniProt Q9HD26) (assay: disruption of CAL PDZ-reporter peptide interaction – biochemical, fluorescence polarization, Cer-tagged CAL PDZ, HTS, primary screen (AID 504414;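 also: plate controls were DMSO neutral control wells for no effect and unlabeled competitor peptide control wells for full effect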)). Details: purified CAL PDZ, TMR-peptide fluorescence polarization, 1 h; at 20 µM; stronger effect = higher value.
Outline: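 System: tagged CAL PDZ domain. Schedule: 1 h room-temperature incubation prior to read. Signal: fluorescence polarization (mP). Measure: percent inhibition from loss of millipolarization.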

Compound	inhibition
Cc1cc(C)c(C#N)c(Nc2cccc(Br)c2)n1	-0.811% (inactive)
CCCOP(=O)(c1ccc(N(C)C)cc1)C(O)c1cc(OC)c(OC)c(OC)c1 (stereo not drawn)	-2.28% (inactive)
Cc1ccc(S(=O)(=O)N2CCN(C)CC2)cc1C(=O)NC1CCCCC1	-0.886% (inactive)
COc1cc(C2C(C(=O)c3sc(C)nc3C)=C(O)C(=O)N2CCN(C)C)cc(OC)c1OC (stereo not drawn)	0.746% (inactive)
CN(C)S(=O)(=O)c1ccc(N2CCCC2)c(C(=O)Nc2ccc(Br)cc2F)c1	0.123% (inactive)
COc1ccc(/C=C/C(=O)NC(=S)N2CCCC(C(N)=O)C2)cc1 (stereo not drawn)	-0.891% (inactive)
Cc1cccc(NC(=O)CSc2nnc(CCNC(=O)OC(C)(C)C)o2)c1C	0.572% (inactive)
CCOC(=O)C(C)n1cnc2scc(-c3ccc(C)c(C)c3)c2c1=O (stereo not drawn)	-1.15% (inactive)
Nc1cc2c(cc1Br)-c1ccc(F)cc1C2=O	-0.277% (inactive)
Cc1ccc(C(=O)O)c(NC=O)c1OCc1ccccc1	-0.888% (inactive)
CCCCN(C)c1ccc([N+](=O)[O-])cc1	-3.03% (inactive)
Cc1ccc(C)c(C(=O)COC(=O)Cn2[nH]c(=O)c3ccccc3c2=O)c1	-1.04% (inactive)
Cc1csc(SCC(=O)N(c2ccccc2)C(C)C)n1	-2.45% (inactive)
CC1CCCCC1NC(=O)CCS(=O)(=O)c1ccc2c(c1)NC(=O)CO2 (stereo not drawn)	-0.536% (inactive)
CCCCc1nnc(NC(=O)CSc2nc(C)cc(=O)[nH]2)s1	-0.42% (inactive)
COC(=O)c1sc(N2CCN(Cc3ccccc3)CC2)nc1N	-1.78% (inactive)
O=C1NC(c2ccccc2)CCC1(Cl)Cl (stereo not drawn)	-0.102% (inactive)
COC(=O)c1cc(NC2c3ccccc3C(=O)N2c2ccc(Cl)cn2)cc(C(=O)OC)c1 (stereo not drawn)	1.56% (inactive)
CCc1ccc(C(=O)C(C)OC(=O)CN2C(=O)NC3(CCCC3)C2=O)cc1 (stereo not drawn)	-0.0354% (inactive)
NC1=NC(=O)C(Cc2cccc(Cl)c2Cl)S1 (stereo not drawn)	1.03% (inactive)

Compound	inhibition
CC(C)CCN1CCN=C1N(C)C	-2.49% (inactive)
COc1ccc(CCN(C)C(=O)C23CC4CC(CC(Cl)(C4)C2)C3)cc1OC	-1.39% (inactive)
Cc1c[n+]([O-])ccc1[N+](=O)[O-]	0.378% (inactive)
COC(=O)c1cc(C(=O)N(Cc2ccccc2)c2ccccn2)cc([N+](=O)[O-])c1	-1.95% (inactive)
CCN(CC)C(=O)CS(=O)CC(=O)Nc1cc(OCCOC)c(Cl)cc1Cl (stereo not drawn)	-0.37% (inactive)
O=S(=O)(NC1CCCCC1N1CCC(O)CC1)c1ccc(Cl)cc1 (stereo not drawn)	-0.646% (inactive)
CCOC(=O)c1nc(-c2ccc3c(c2)OCO3)[nH]c1C	-0.475% (inactive)
O=c1c2ccccc2cnn1Cc1n[nH]c(=S)n1-c1ccccc1F	0.871% (inactive)
Cc1ccc(C(=O)NNC(=O)OC(C)(C)C)c(Cl)c1	-1.58% (inactive)
CC1CN(C(=S)Nc2ccc(Br)cc2Cl)CC(C)O1 (stereo not drawn)	0.196% (inactive)
COCCNC(=O)/C(C#N)=C/c1nc(N(C)C)n(-c2ccc(F)cc2)c1Cl	-6.48% (inactive)
O=S(=O)(c1ccc(Cl)cc1)N1CCCN(c2ccc(C(F)(F)F)cn2)CC1	-1.87% (inactive)
CCOc1cc(/C=N/NC(=O)c2ccc(CSc3nncn3C)cc2)ccc1OCC(=O)N1CCOCC1	-3.73% (inactive)
CN(CCO)S(=O)(=O)c1ccc2c(c1)C(=O)c1cc(S(=O)(=O)N(C)CCO)ccc1-2	-0.349% (inactive)
Cc1cccc(C(=O)OCC(=O)NC(C)C2CC3CCC2C3)c1O (stereo not drawn)	1.53% (inactive)
O=C(Cc1ccc(NC(=O)C2CCCN(C(=O)CCc3ccccc3)C2)cc1)Nc1ccc(C(=O)N2CCOCC2)cc1 (stereo not drawn)	-1.16% (inactive)
CCCCCC(=O)Nc1ccc(-c2cn3cccnc3n2)cc1	177% (active)
CCN(CC)CCN1C(=O)C2C(C(=O)Nc3ccc(Br)cc3)C3C=CC2(O3)C1C(=O)NC1CCCCC1 (stereo not drawn)	0.206% (inactive)
Cc1ccc2cc(C)c(N3CCC(C)CC3)nc2c1	1.11% (inactive)
COC(C(=O)Nc1ccc(S(=O)(=O)Nc2ccc(C)c(C)c2)cc1)c1ccccc1 (stereo not drawn)	-3.38% (inactive)

Compound	inhibition
COc1ccccc1CNC(=O)CNC(=O)c1cn(-c2ccccc2OC)c(=O)c2ccccc12	-0.592% (inactive)
COc1ccccc1C(=O)NCCC(=O)NC1=NCCS1	0.112% (inactive)
COC(=O)[C@H]1Cc2cnoc2C[C@]1(C)C(=O)O	-1.94% (inactive)
CC(=O)c1c(C)[nH]c(C(=O)Nc2cc(S(=O)(=O)N(C)C)ccc2C)c1C	-0.89% (inactive)
COc1ccccc1N(CC(=O)Nc1c(C)n(C)n(-c2ccccc2)c1=O)S(=O)(=O)c1ccccc1	0.495% (inactive)
CCCCC(CC)CNCc1cccn1CCN1CCOCC1 (stereo not drawn)	0.235% (inactive)
O=C(CN(CC1CCCO1)C(=O)CNS(=O)(=O)c1ccc(Cl)cc1)NCc1ccccc1 (stereo not drawn)	-2.47% (inactive)
CC(CN1CCCCC1)c1ccccc1 (stereo not drawn)	-0.367% (inactive)
COc1ccc(/C=N/N=C/c2c[nH]c(=O)c(C#N)c2Nc2ccccc2)cc1	-5.96% (inactive)
Cc1ccccc1CNC(=O)CCC(=O)N1Cc2ccccc2Oc2ncccc21	-3.11% (inactive)
COc1ccccc1C1C(C(N)=O)=C(C)Nc2nc(CCCO)nn21 (stereo not drawn)	-0.498% (inactive)
O=C(Nc1ccc2c(c1)nc1n2CCCCC1)c1cc(S(=O)(=O)N2CCOCC2)ccc1Cl	-2.81% (inactive)
COc1ccc(N(CC(=O)N2CCOCC2)S(=O)(=O)c2ccccc2)cc1Cl	-0.969% (inactive)
COc1ccccc1N1CCN(CC(=O)NCCc2ccc(S(N)(=O)=O)cc2)CC1	1.11% (inactive)
Cc1nc(C)c2c(c1C(F)(F)F)-c1ccccc1C2(F)F	-1.33% (inactive)
O=C(COc1coc(CN2CCN(c3ccccc3)CC2)cc1=O)N1CCc2ccccc21	-0.986% (inactive)
CCOc1ccccc1-n1c(SCC(=O)N2CCCC2)nnc1-c1ccoc1C	-1.83% (inactive)
O=C(Nc1ccc(C2CC2(Cl)Cl)cc1)c1cccc([N+](=O)[O-])c1 (stereo not drawn)	8.41% (inactive)
